Blank lines part the entries; values can stand above or below the molecule they belong to. Activity calls are given as the source filed them. The calls are words filed in the database; no cut-off is given here.
Key:
Hepatocyte = experiment: Increase in CYP3A4 protein level in human primary hepatocytes at 10 uM by Western blot analysis relative to rifampicin; format: ADME, cell-based
Summary of the method: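 Human primary cultured hepatocytes exposed to 10 µM compound; CYP3A4 protein measured by Western blot relative to rifampicin at 10 µM.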

[1] = Inhibition of PDE4 activity in rat whole blood assessed as inhibition of LPS-induced TNF-alpha release; format: tissue-based
[2] = biological target: 3',5'-cyclic-AMP phosphodiesterase 4A (Homo sapiens, UniProt P27815); experiment: Inhibition of PDE4A; details: pooled result: one value given for 3 cell lines, strains, targets or settings
Summary of the method: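 Catalytic domains of PDE4A, B and D expressed as GST constructs in SF9 cells (baculovirus). IC50s are averages of at least two experiments.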

Phosphodiesterase 4 = Phosphodiesterase 4 (Homo sapiens, UniProt P27815+Q08499+Q07343+Q08493); experiment: Inhibition of PDE4 activity in human whole blood assessed as inhibition of LPS-induced TNF-alpha release
[3] = Clearance in rhesus monkey at 10 mg/kg, po or 1 mg/kg, iv; format: ADME, organism-based, Macaca mulatta; details: in vivo
[4] = Half life in dog at 3 mg/kg, po or 1 mg/kg, iv; format: ADME, organism-based, Canis lupus familiaris; details: in vivo
Rattus norvegicus [5] = organism: Rattus norvegicus; experiment: Ratio MED for cognitive enhancing effect in lister rat during water maze delayed matching to position test to MED for adverse effect in lister rat during conditional taste aversion test; format: functional
Summary of the method: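 Therapeutic window as water maze MED over CTA MED. Water maze: rats dosed orally daily in 0.5% methocel before sample trial, 0.01–3.0 mg/kg, n = 10; four 60 s trials/day, 4 h inter-trial delay, savings score. CTA: water-deprived male hooded Lister rats, 20 min 0.1% saccharin on two conditioning days, oral dose immediately after; LiCl 30.0 mg/kg ip control; test-day intake.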

Cytochrome P450 1A2 = biological target: T1, Cytochrome P450 1A2 (Homo sapiens, UniProt P05177); experiment: Inhibition of human CYP1A2; format: ADME
T1 sequence (P05177 whole entry): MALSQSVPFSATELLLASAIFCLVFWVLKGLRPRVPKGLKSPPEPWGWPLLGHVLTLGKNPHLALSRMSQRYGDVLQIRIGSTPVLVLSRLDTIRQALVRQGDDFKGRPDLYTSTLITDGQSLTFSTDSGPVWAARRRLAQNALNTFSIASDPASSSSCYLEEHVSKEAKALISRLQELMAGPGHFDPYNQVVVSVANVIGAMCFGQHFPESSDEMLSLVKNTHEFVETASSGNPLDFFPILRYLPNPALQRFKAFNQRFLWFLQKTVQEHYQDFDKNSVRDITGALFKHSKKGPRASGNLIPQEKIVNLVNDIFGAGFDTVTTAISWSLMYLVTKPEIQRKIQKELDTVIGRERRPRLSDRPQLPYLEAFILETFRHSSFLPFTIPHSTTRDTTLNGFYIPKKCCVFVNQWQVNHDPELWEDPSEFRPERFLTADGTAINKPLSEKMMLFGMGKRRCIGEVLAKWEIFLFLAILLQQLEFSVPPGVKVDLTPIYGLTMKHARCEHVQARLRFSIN

Plasma [6] = experiment: Drug level in plasma of Lister rat during conditional taste aversion test; format: ADME, cell-free
Summary of the method: (§1)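 Male hooded Lister rats in the conditioned taste aversion test given oral compound in 0.5% methocel. Plasma and whole brain levels were measured on the tested animals 90 min post-dosing.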

[7] = Clearance in dog at 3 mg/kg, po or 1 mg/kg, iv; format: ADME, organism-based, Canis lupus familiaris; details: in vivo
[8] = Half life in squirrel monkey at 10 mg/kg, po or 1 mg/kg, iv; format: ADME, organism-based; details: saimiri, in vivo
[9] = Metabolic stability in dog hepatocytes assessed as compound metabolism level; format: ADME, cell-based, Canis lupus familiaris, Hepatocyte; details: read-out: Activity
Cytochrome P450 2D6 = Cytochrome P450 2D6 (Homo sapiens, UniProt P10635); experiment: Inhibition of human CYP2D6; format: ADME
[10] = Inhibition of PDE4 activity in rhesus monkey whole blood assessed as inhibition of LPS-induced TNF-alpha release; format: tissue-based; details: Macaca mulatta
[11] = Metabolic stability in rhesus monkey hepatocytes assessed as compound metabolism level; format: ADME, cell-based, Macaca mulatta, Hepatocyte; details: read-out: Activity
[12] = Metabolic stability in female rat hepatocytes assessed as compound metabolism level; format: ADME, cell-based, Hepatocyte; details: read-out: Activity
CYP3A = CYP3A (Homo sapiens, UniProt P08684+P20815+P24462+Q9HB55); experiment: Inhibition of human CYP3A; format: ADME
[13] = Drug excretion in bile cannulated male rat assessed as excretion of parent compound in bile at 3 mg/kg, iv using [3H]-labeled compound measured after 8 hrs; format: ADME, organism-based; set-up: dose 3 mg/kg, route intravenous; details: in vivo
Summary of the method: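 Permanently bile-cannulated male rats dosed iv with tritiated compound (3 mg/kg, 100 μCi/kg); bile collected 0–8 h and parent expressed as % of total radioactivity.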

[14] = Metabolic stability in male rat hepatocytes assessed as compound metabolism level; format: ADME, cell-based, Hepatocyte; details: read-out: Activity
Cytochrome P450 2C9 [15] = biological target: T2, Cytochrome P450 2C9 (Homo sapiens, UniProt P11712); experiment: Inhibition of human CYP2C9; format: ADME
[16] = Oral bioavailability in squirrel monkey at 10 mg/kg; format: ADME, organism-based; details: saimiri, in vivo
[17] = Clearance in rat at 10 mg/kg, po or 3 mg/kg, iv; format: ADME, organism-based; details: in vivo
Rattus norvegicus [18] = organism: Rattus norvegicus; experiment: Cognitive enhancing effect in Lister rat assessed as change in escape latency pretreated 90 mins before sample phase by water maze delayed matching to position test; format: functional; details: read-out: MED
Summary of the method: (§2)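 Rats in a water maze with the platform moved daily, four 60 s trials per day over five days. Oral dosing in 0.5% methocel, 90 or 30 min before the sample trial. Savings score = escape latency difference between trials 1 and 2 over a 4 h delay. n = 10; Newman–Keuls test.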

[19] = Oral bioavailability in rat at 10 mg/kg; format: ADME, organism-based; details: in vivo
[20] = Inhibition of PDE4 activity in squirrel monkey whole blood assessed as inhibition of LPS-induced TNF-alpha release; format: tissue-based; details: Saimiri
Rattus norvegicus [21] = organism: Rattus norvegicus; experiment: Induction of adverse effect in Lister rat assessed as induction of malaise by conditional taste aversion test; format: organism-based; details: in vivo
Summary of the method: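 Singly housed male hooded Lister rats, water-deprived 22.5 h/day. On two conditioning days they had 20 min access to 0.1% saccharin, then received oral compound in 0.5% methocel, vehicle, or LiCl 30 mg/kg ip. Consumption on test day was compared with baseline (n = 6–8; Dunnett's test).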

Brain [22] = experiment: Drug level in brain of Lister rat during water maze delayed matching to position test; details: in vivo, read-out: Drug uptake
[23] = Half life in rat at 10 mg/kg, po or 3 mg/kg, iv; format: ADME, organism-based; details: in vivo
Brain [24] = experiment: Drug level in brain of Lister rat during conditional taste aversion test; format: ADME, tissue-based; details: in vivo, read-out: Drug uptake; summary of the method: as §1
[25] = Half life in rhesus monkey at 10 mg/kg, po or 1 mg/kg, iv; format: ADME, organism-based, Macaca mulatta; details: in vivo
[26] = Oral bioavailability in dog at 3 mg/kg; format: ADME, organism-based, Canis lupus familiaris; details: in vivo
[27] = Oral bioavailability in rhesus monkey at 10 mg/kg; format: ADME, organism-based, Macaca mulatta; details: in vivo
Plasma [28] = experiment: Drug level in plasma of Lister rat during water maze delayed matching to position test
[29] = Metabolic stability in human hepatocytes assessed as compound metabolism level; format: ADME, cell-based, Hepatocyte; details: read-out: Activity
[30] = Clearance in squirrel monkey at 10 mg/kg, po or 1 mg/kg, iv; format: ADME, organism-based; details: saimiri, in vivo
Rattus norvegicus [31] = experiment: Cognitive enhancing effect in Lister rat assessed as recognition of novel object at 0.1 mg/kg, po pretreated 90 mins before sample phase by novel object recognition test; format: functional, organism-based; set-up: dose 0.1 mg/kg
Summary of the method: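 Novel object recognition in rats. Oral dosing in 0.5% methocel 90 min before the sample trial, which ended at 25 s of exploration or 3 min. Choice trial followed with a familiar and a novel object. d2 score = (novel − familiar)/total exploration. n = 21–24; Newman–Keuls test.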

Rattus norvegicus [32] = organism: Rattus norvegicus; experiment: Cognitive enhancing effect in Lister rat assessed as change in escape latency pretreated 30 mins before sample phase by water maze delayed matching to position test; format: functional; details: read-out: MED; summary of the method: as §2
Cytochrome P450 2C9 [33] = biological target: T2, Cytochrome P450 2C9; experiment: Competitive inhibition of CYP2C9; format: ADME
[34] = Ratio IC50 for PDE4 activity in human whole blood to IC50 for PDE4; format: tissue-based
Summary of the method: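 Ratio of two IC50s. The numerator is from human whole blood stimulated with LPS, read as inhibition of TNF-α release. The denominator (PDE4QT) is the mean of the IC50s on the PDE4A, B and D catalytic domains. These were expressed as GST constructs in Sf9 cells by baculovirus. Each IC50 is the average of at least two experiments.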

Rattus norvegicus [35] = organism: Rattus norvegicus; experiment: Cognitive enhancing effect in Lister rat assessed as change in escape latency pretreated before sample phase by water maze delayed matching to position test; format: functional; details: read-out: MED; summary of the method: as §2

Chain of 3',5'-cyclic-AMP phosphodiesterase 4A (P27815 whole entry, the tested form may be a part): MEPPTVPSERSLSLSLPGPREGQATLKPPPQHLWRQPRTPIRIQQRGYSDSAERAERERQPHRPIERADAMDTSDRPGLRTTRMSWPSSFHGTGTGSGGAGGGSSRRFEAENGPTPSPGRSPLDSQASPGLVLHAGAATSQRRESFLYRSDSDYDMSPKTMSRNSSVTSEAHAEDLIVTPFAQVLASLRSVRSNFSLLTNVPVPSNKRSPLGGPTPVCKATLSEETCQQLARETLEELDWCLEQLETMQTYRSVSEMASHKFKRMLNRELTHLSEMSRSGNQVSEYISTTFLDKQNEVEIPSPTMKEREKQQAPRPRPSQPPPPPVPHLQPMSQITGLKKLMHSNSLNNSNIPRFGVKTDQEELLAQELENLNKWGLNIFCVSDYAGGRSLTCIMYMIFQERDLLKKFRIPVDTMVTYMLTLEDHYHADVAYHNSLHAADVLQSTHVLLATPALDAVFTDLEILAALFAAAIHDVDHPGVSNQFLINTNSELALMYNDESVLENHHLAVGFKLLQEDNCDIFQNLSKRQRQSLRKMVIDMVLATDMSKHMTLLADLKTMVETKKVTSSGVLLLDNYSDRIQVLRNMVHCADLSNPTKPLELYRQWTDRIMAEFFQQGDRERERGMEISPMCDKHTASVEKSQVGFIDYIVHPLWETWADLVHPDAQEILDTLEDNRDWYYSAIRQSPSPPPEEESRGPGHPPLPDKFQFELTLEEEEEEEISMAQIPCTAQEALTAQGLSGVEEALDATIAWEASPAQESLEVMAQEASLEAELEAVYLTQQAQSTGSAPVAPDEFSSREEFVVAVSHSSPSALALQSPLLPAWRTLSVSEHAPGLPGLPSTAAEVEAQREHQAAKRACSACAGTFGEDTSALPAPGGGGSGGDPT
T2 sequence (P11712 whole entry): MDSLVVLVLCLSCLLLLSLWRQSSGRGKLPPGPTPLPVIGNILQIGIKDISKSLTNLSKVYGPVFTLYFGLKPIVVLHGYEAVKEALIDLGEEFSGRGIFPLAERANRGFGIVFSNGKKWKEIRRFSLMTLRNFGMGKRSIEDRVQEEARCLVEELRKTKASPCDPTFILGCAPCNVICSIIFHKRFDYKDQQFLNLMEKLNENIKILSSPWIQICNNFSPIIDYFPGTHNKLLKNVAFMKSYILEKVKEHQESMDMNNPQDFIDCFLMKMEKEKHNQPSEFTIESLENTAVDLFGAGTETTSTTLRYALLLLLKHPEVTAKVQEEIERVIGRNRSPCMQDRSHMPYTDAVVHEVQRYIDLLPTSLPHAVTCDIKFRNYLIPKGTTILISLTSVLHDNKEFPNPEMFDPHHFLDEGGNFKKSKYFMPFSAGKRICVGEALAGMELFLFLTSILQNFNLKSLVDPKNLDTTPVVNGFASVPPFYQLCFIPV
Chain of Cytochrome P450 2D6 (P10635 whole entry): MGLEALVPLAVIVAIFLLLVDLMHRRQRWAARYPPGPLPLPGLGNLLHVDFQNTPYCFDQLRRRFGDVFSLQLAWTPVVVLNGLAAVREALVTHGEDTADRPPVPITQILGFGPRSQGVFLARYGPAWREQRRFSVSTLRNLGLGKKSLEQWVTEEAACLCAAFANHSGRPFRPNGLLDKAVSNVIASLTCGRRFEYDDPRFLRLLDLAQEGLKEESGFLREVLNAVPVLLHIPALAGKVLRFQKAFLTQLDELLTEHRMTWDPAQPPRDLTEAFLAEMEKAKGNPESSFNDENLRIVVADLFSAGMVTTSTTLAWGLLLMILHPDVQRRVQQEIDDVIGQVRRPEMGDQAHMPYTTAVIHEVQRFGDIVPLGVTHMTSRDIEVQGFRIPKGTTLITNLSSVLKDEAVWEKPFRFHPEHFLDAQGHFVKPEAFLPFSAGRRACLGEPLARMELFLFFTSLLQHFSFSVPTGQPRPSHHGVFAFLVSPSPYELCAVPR

Activity (Hepatocyte): 23% | IC50 [1]: 450 nM | IC50 [2]: 0.53 nM | IC50 (Phosphodiesterase 4): 550 nM | clearance [3]: 1.3 mL/min/kg | half-life [4]: 6.6 h | IC50 (Cytochrome P450 1A2): > 100000 nM | concentration (Plasma [6]): 12000 nM | clearance [7]: 3.7 mL/min/kg | half-life [8]: 4.3 h | metabolised [9]: 30% | IC50 (Cytochrome P450 2D6): > 100000 nM | IC50 [10]: 940 nM | metabolised [11]: 10% | metabolised [12]: 20% | IC50 (CYP3A): > 100000 nM | Activity [13]: > 35% | metabolised [14]: 5% | IC50 (Cytochrome P450 2C9 [15]): > 100000 nM | bioavailability [16]: 41% | clearance [17]: 1 mL/min/kg | bioavailability [19]: 38% | IC50 [20]: 52 nM | concentration (Brain [22]): 9.2 nM | half-life [23]: 3.5 h | concentration (Brain [24]): 290 nM | half-life [25]: 6.5 h | bioavailability [26]: 100% | bioavailability [27]: 77% | concentration (Plasma [28]): 390 nM | metabolised [29]: 2% | clearance [30]: 1.7 mL/min/kg
SMILES: O=C(NC1CC1)c1cn(-c2cccc(-c3ccc([C@@H]4C[C@H]4C(=O)O)c(F)c3)c2)c2ncccc2c1=O
Ratio (Rattus norvegicus [5]): 100 | minimal effective dose (Rattus norvegicus [18]): 0.1 mg/kg | MED (Rattus norvegicus [21]): 10 mg/kg

IC50 [1]: 23 nM | concentration (Plasma [6]): 113 nM | concentration (Brain [22]): 5.1 nM | concentration (Brain [24]): 21 nM | concentration (Plasma [28]): 27 nM
SMILES: Cc1noc(/C(=C/c2cccc(-c3cc(C(C)(C)S(C)(=O)=O)cc4cccnc34)c2)c2ccc(S(C)(=O)=O)cc2)n1
Activity (Rattus norvegicus [31]): Active | MED (Rattus norvegicus [21]): 1 mg/kg | minimal effective dose (Rattus norvegicus [32]): 0.3 mg/kg

IC50 [1]: 64 nM | IC50 [2]: 5.1 nM | IC50 (Phosphodiesterase 4): 190 nM | concentration (Plasma [6]): 828 nM | IC50 (Cytochrome P450 2C9 [33]): 40000 nM | concentration (Brain [22]): 15 nM | concentration (Brain [24]): 48 nM | concentration (Plasma [28]): 258 nM
SMILES: O=C(NC1CC1)c1cn(-c2cccc(C#Cc3ccc[n+]([O-])c3)c2)c2ncccc2c1=O [MK-0873]
Ratio IC50 [34]: 37 | minimal effective dose (Rattus norvegicus [35]): 0.3 mg/kg | MED (Rattus norvegicus [21]): 1 mg/kg

Source: ChEMBL document CHEMBL1799977, “Discovery of MK-0952, a selective PDE4 inhibitor for the treatment of long-term memory loss and mild cognitive impairment” (Bioorg Med Chem Lett, 2010)
